Measurements from different studies.
Lines come from different studies, so protocols differ.
Cell line: HepG2
Effect on: cell growth or viability

SMILES | method | concentration | time | quantity | value
O=C(CN1C(=O)/C(=C/c2ccccc2O)SC1=S)Nc1ccccc1 | MTT | 10 µM |  | inhibition | 26.4%
Cc1ccc2nc(-c3ccc([N+](=O)[O-])cc3)[nH]c2c1 | MTT |  | 48 h | IC50 | 18.6 µM
COc1ccc(NCC(=O)Nc2c(C#N)sc(Nc3ccccc3)c2C(=O)Nc2ccc(OC)cc2)cc1 | SRB | 1 µM | 48 h | viability | 71.6%
C=CCn1c(-c2ccc(OC)c(OC)c2)nc2ccccc21 | MTT |  |  | IC50 | 53.8 µM
O=C(CN1C(=O)/C(=C/c2ccccc2F)SC1=S)Nc1ccccc1 | MTT | 10 µM |  | inhibition | 7.65%
c1cncc(-c2nc3ccccc3[nH]2)c1 | MTT |  | 48 h | IC50 | 70.6 µM
CCOC(=O)c1ccc(N2C(N)=C(C#N)C3(C(=O)Nc4ccccc43)C(C#N)=C2O)cc1 (centres unmarked) | MTT | 25 µM | 24 h | viability | 23.5%
COc1ccc(-c2cc(-c3ccc4oc(=O)cc(C)c4c3O)nc(N)n2)cc1 | MTT | 32 µg/mL | 72 h | inhibition | 15%
COc1cc2ncnc(Nc3ccc(F)c(Cl)c3)c2cc1NC(=O)N/N=C/CN(C)C | MTT |  | 72 h | IC50 | 2.08 µM
COc1ccc(-c2nc3ccccc3[nH]2)cc1O | MTT |  | 48 h | IC50 | 64.2 µM
Cc1cc(Nc2ccc(C(=O)N/N=C/c3ccncc3)cc2)c2cccc(O)c2n1 | MTT | 20 µM |  | inhibition | 47.7%
COc1ccc(NC(=O)c2c(Nc3ccccc3)sc(C#N)c2NC(=O)CNc2ccc(C)cc2)cc1 | SRB | 100 µM | 48 h | viability | 62.3%
Cc1cc(Nc2ccc(C(=O)N/N=C/c3cccs3)cc2)c2cccc(O)c2n1 | MTT | 20 µM |  | inhibition | 49%
Cc1ccc(-c2cc(-c3ccc4oc(=O)cc(C)c4c3O)nc(N)n2)cc1 | MTT | 8 µg/mL | 72 h | inhibition | 0%
CC(=O)Nc1cccc(-n2c(=O)n(C3CC3)c(=O)c3c(Nc4ccc(I)cc4F)n(C)c(=O)c(C)c32)c1 | resazurin | 390 pM | 72 h | viability | 103%
Cc1ccc2nc(-c3ccc(Cl)cc3)n(Cc3ccccc3Cl)c2c1 | MTT |  |  | IC50 | 47.9 µM
COc1ccc(NC(=O)c2c(Nc3ccccc3)sc(C(=O)NN=Cc3cc(OC)c(OC)c(OC)c3)c2NC(C)=O)cc1 | SRB | 100 µM | 48 h | viability | 33.9%
O=C(CN1C(=O)/C(=C/c2ccc([N+](=O)[O-])cc2)SC1=S)Nc1ccccc1 | MTT | 10 µM |  | inhibition | 22.6%
CCOC(=O)c1cn(CC)c2cc(N3CCC(Cc4ccccc4)CC3)c(F)cc2c1=O | ATP luminescence |  | 48 h | EC50 | > 40 µM
CCOc1cc(-c2nc3ccccc3[nH]2)ccc1O | MTT |  | 48 h | IC50 | 42.5 µM
CCCC1CCN(c2cc3c(cc2F)c(=O)c(-c2nc(C)no2)cn3CC)CC1 | ATP luminescence |  | 48 h | EC50 | > 40 µM
Cc1cc(Nc2ccc(C(=O)N/N=C/c3ccc(C)s3)cc2)c2cccc(O)c2n1 | MTT | 20 µM |  | inhibition | 46.3%
Fc1ccc(-c2nc3ccccc3n2Cc2ccccc2)cc1 | MTT |  |  | IC50 | 45.9 µM
Cc1cc(=O)oc2ccc(-c3cc(-c4ccccc4)nc(N)n3)c(O)c12 | MTT | 32 µg/mL | 72 h | inhibition | 5%

SMILES | method | concentration | time | quantity | value
COc1ccc(NC(=O)c2c(Nc3ccccc3)sc(C#N)c2NC(=O)CNc2ccc(Cl)cc2)cc1 | SRB | 1 µM | 48 h | viability | 45.3%
CSc1ccc(-c2nc3ccc(C)cc3[nH]2)cc1 | MTT |  | 48 h | IC50 | > 100 µM
CCn1cc(-c2nc(C)no2)c(=O)c2cc(F)c(N3CCC(Cc4ccccc4)CC3)cc21 | ATP luminescence |  | 48 h | EC50 | > 40 µM
COc1ccc(NC(=O)c2c(Nc3ccccc3)sc(C#N)c2NC(=O)CNc2ccccc2[N+](=O)[O-])cc1 | SRB | 100 µM | 48 h | viability | 89.7%
O=C(CN1C(=O)/C(=C/c2ccccc2)SC1=S)Nc1ccccc1 | MTT | 10 µM |  | inhibition | 31.3%
CCOC(=O)c1ccc(-n2c(C)cc(/C=C/c3ccc(OC)cc3)c(C#N)c2=O)cc1 | MTT | 100 µM | 24 h | viability | 47.4%
COc1ccc(NC(=O)c2c(Nc3ccccc3)sc(C(=O)NN=Cc3ccc(Br)cc3)c2NC(C)=O)cc1 | SRB | 1 µM | 48 h | viability | 85.2%
Cc1cc(=O)oc2ccc(-c3cc(-c4cccs4)nc(N)n3)c(O)c12 | MTT | 8 µg/mL | 72 h | inhibition | 0%
CCOC(=O)c1ccc(NC(=O)C2=C3C(=Nc4ccccc43)NC2=O)cc1 | MTT | 100 µM | 24 h | viability | 35.6%
O=C(N/N=C/CN1CCCCC1)Nc1cc2c(Nc3ccc(F)c(Cl)c3)ncnc2cc1O[C@H]1CCOC1 | MTT |  | 72 h | IC50 | 0.42 µM
Cc1cc(=O)oc2ccc(-c3cc(-c4ccc(Cl)cc4)nc(N)n3)c(O)c12 | MTT | 2 µg/mL | 72 h | inhibition | 16%
COc1cccc(NC(=O)CN2C(=O)/C(=C/c3cccs3)SC2=S)c1 | MTT | 10 µM |  | inhibition | 12.2%
C[C@H]1[C@@H](CC(=O)NCC(=O)N[C@@H](CC(=O)NC(C)(C)C)C(=O)NCCNC(=O)c2cc(-c3ccccc3F)ccc2F)O[C@@H]2O[C@@]3(C)CC[C@H]4[C@H](C)CC[C@@H]1[C@@]24OO3 | ATP luminescence |  | 72 h | EC50 | 5.8 µM
Cc1cc(=O)oc2ccc(-c3cc(-c4ccc(Br)cc4)nc(N)n3)c(O)c12 | MTT | 128 µg/mL | 72 h | inhibition | 20%
CN1CCN(C/C=N/NC(=O)Nc2cc3c(Nc4ccc(F)c(Cl)c4)ncnc3cc2O[C@H]2CCOC2)CC1 | MTT |  | 72 h | IC50 | 3.28 µM
COc1ccc(NC(=O)c2c(Nc3ccccc3)sc(C#N)c2NC(=O)CNc2ccccc2)cc1 | SRB | 10 µM | 48 h | viability | 90.4%
CCn1cc(-c2nc(C)no2)c(=O)c2cc(F)c(N3CCCC3)cc21 | ATP luminescence |  | 48 h | EC50 | > 40 µM
CCOC(=O)c1ccc(-n2c(-c3ccc(C)cc3)cc(-c3ccc(O)cc3)c(C#N)c2=O)cc1 | MTT | 50 µM | 24 h | viability | 25.6%
CCOC(=O)c1cn(CC)c2cc(N3CCC(C)CC3)c(F)cc2c1=O | ATP luminescence |  | 48 h | EC50 | > 40 µM
CCOC(=O)c1ccc(-n2c(N)c(C#N)c(CC#N)c(C#N)c2=O)cc1 | MTT | 100 µM | 24 h | viability | 24.5%
COc1ccc(C=NNC(=O)c2sc(Nc3ccccc3)c(C(=O)Nc3ccc(OC)cc3)c2NC(C)=O)cc1 | SRB | 0.1 µM | 48 h | viability | 76.5%
CCOC(=O)c1ccc(-n2c(C)cc(/C=C/c3ccc(OCC)cc3)c(C#N)c2=O)cc1 | MTT | 1.56 µM | 24 h | viability | 100%
O=C(CN1C(=O)/C(=C/c2ccc(O)cc2)SC1=S)Nc1ccccc1 | MTT | 10 µM |  | inhibition | 31.6%
